Two molecules from ChEMBL document CHEMBL1137494, “The antiviral drug ribavirin is a selective inhibitor of S-adenosyl-L-homocysteine hydrolase from Trypanosoma cruzi” (Bioorg Med Chem, 2007) can be followed below.

Test [1] relates to Trypanosoma cruzi. Description: Inactivation of Trypanosoma cruzi recombinant S-adenosyl-L-homocysteine hydrolase NADH form expressed in Escherichia coli JM109 assessed by measuring fluorescence.
For test [2], the system named is Trypanosoma cruzi. Description: Inactivation of Trypanosoma cruzi recombinant S-adenosyl-L-homocysteine hydrolase NAD+ form expressed in Escherichia coli JM109 assessed as increase in fluorescence at 200 uM. In short, it runs like this: (§1)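 NAD+-reconstituted enzyme (10 μM) incubated with 200 μM ribavirin plus 100 μM NAD+ in 50 mM phosphate pH 7.2, 1 mM EDTA at 37 °C; rise in NADH fluorescence (ex 340/em 450 nm) followed over time and fit to first-order relationship.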

The target of test [3] is Adenosylhomocysteinase (Homo sapiens) (UniProt P23526). Nature of the test: Binding to human recombinant S-adenosyl-L-homocysteine hydrolase NADH form expressed in Escherichia coli JM109. An outline of the steps: (§2)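 Apo-enzyme reconstituted with 1 mM NADH (pH 8.5, 12 h, 4 °C) and gel-filtration purified; 10 μM enzyme incubated with ribavirin 0-6 mM in 50 mM phosphate pH 7.2, 1 mM EDTA, 37 °C. Quenching of bound NADH fluorescence (ex 340/em 450 nm) fit to hyperbolic saturation model to give dissociation constant KR.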
Chain of Adenosylhomocysteinase (Homo sapiens) (P23526 2-432 limits assumed): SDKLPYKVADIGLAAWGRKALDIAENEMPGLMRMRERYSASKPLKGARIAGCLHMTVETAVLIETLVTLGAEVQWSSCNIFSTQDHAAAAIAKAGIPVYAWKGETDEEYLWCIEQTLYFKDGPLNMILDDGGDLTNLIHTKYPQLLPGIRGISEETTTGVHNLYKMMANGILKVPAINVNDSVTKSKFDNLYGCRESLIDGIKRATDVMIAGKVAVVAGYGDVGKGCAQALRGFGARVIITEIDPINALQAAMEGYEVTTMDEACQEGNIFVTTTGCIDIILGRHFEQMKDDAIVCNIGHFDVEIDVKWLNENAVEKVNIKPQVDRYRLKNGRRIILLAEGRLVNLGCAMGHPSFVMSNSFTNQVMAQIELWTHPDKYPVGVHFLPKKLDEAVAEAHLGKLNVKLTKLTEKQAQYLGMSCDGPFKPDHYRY

Test [4] deals with Trypanosoma cruzi. Description: Inactivation of Trypanosoma cruzi recombinant S-adenosyl-L-homocysteine hydrolase NAD+ form expressed in Escherichia coli JM109 at 100 uM. In short, it runs like this:
(§3)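 Enzyme (1 μM), fully reconstituted with NAD+, incubated with 100 μM ribavirin and 50 μM NAD+ in phosphate pH 7.2 at 37 °C; remaining hydrolytic activity (AdoHcy → Ado + Hcy, ADA-coupled, DTNB read at 412 nm, 22 °C) sampled over time; first-order inactivation rate constant.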

The target in test [5] is Adenosylhomocysteinase (Homo sapiens) (UniProt P23526). Nature of the test: Inactivation of human recombinant S-adenosyl-L-homocysteine hydrolase NAD+ form expressed in Escherichia coli JM109 at 100 uM. An outline of the steps: as §3
For test [6], the system named is Trypanosoma cruzi. Description: Ratio of kinact for Trypanosoma cruzi recombinant S-adenosyl-L-homocysteine hydrolase NAD form to KI for Trypanosoma cruzi recombinant S-adenosyl-L-homocysteine hydrolase NAD form.
The target of test [7] is Adenosylhomocysteinase (Homo sapiens) (UniProt P23526). Nature of the test: Ratio of kinact for human recombinant S-adenosyl-L-homocysteine hydrolase NAD+ form to KI for human recombinant S-adenosyl-L-homocysteine hydrolase NAD+.
Test [8] shares this target. Description: Inactivation of human recombinant S-adenosyl-L-homocysteine hydrolase NAD+ form expressed in Escherichia coli JM109 assessed as increase in fluorescence at 200 uM. In short, it runs like this: as §1
Test [9] has as its system Trypanosoma cruzi. Description: Binding to Trypanosoma cruzi recombinant S-adenosyl-L-homocysteine hydrolase NADH form expressed in Escherichia coli JM109. In short, it runs like this:
as §2

On to `Nc1ncnc2c1ncn2[C@@H]1C=C[C@@H](O)[C@H]1O`, for which, in the test with Trypanosoma cruzi [1], the Fluorescence intensity worked out at 5.4%.

On to `NC(=O)c1ncn([C@@H]2O[C@H](CO)[C@@H](O)[C@H]2O)n1`, for which the Fluorescence intensity was found to be 227000 in the test with Trypanosoma cruzi [2] and 182000 in test [8]. The KR was 407 µM in test [3] and 586 µM in the test with Trypanosoma cruzi [9]. For the same molecule, the values for the Activity entry (with Trypanosoma cruzi [4]; in [5]; with Trypanosoma cruzi [1]) were “Dose-dependent effect”, “Dose-dependent effect” and 3.13 10^10/M, respectively. The values for the Ratio (in the test on Trypanosoma cruzi [6]; in [7]) were 3.92 M⁻¹ s⁻¹ and 0.56 M⁻¹ s⁻¹, respectively.
